{"data": "Experimental data of several laboratories", "SLC7A5": "Large neutral amino acids transporter small subunit 1 (SLC7A5, Homo sapiens, UniProt Q01650)", "XDH": "Xanthine dehydrogenase/oxidase (XDH, Bos taurus, UniProt P80457)", "SPHK2": "Sphingosine kinase 2 (SPHK2, Homo sapiens, UniProt Q9NRA0)", "SIRT1": "NAD-dependent protein deacetylase sirtuin-1 (SIRT1, Homo sapiens, UniProt Q96EB6)"}
{"SMILES": "N[C@@H](Cc1cccc(OC(=O)c2ccccc2)c1)C(=O)O", "target": "SLC7A5", "observed": "transporter uptake", "mode": "inhibitor", "method": "radiometric", "tested at": "200 µM", "inhibition [%]": 100}
{"SMILES": "O=Cc1c[nH]c2ccccc12", "target": "XDH", "observed": "enzyme activity", "mode": "inhibitor", "method": "absorbance", "tested at": "100 µg/mL", "inhibition [%]": 8.1}
{"SMILES": "NC(CCCNC(=O)c1ccccc1)C(=O)O (centres unmarked)", "target": "SLC7A5", "observed": "transporter uptake", "mode": "inhibitor", "method": "radiometric", "tested at": "200 µM", "inhibition [%]": 54}
{"SMILES": "N=C(N)N1CCC[C@H]1c1nc(-c2ccc(CCC3CC3)c(C(F)(F)F)c2)no1", "target": "SPHK2", "observed": "enzyme activity", "mode": "inhibitor", "method": "radiometric", "tested at": "0.3 µM", "inhibition [%]": 32}
{"SMILES": "CCCCCCCCCCCCNC(=S)NCCCC[C@H](NC(=O)OCc1ccccc1)C(=O)N[C@@H](CCCCN)C(=O)N[C@@H](CCCNC(=N)N)C(N)=O", "target": "SIRT1", "observed": "enzyme activity", "mode": "inhibitor", "tested at": "1 µM", "inhibition [%]": 25}
{"SMILES": "CCCCCC1CC(=O)c2cc(F)cc(F)c2O1 (centres unmarked)", "target": "SIRT1", "observed": "enzyme activity", "mode": "inhibitor", "method": "fluorescence", "tested at": "200 µM", "inhibition [%]": 0.4}
{"SMILES": "CCCCCCCCCCCCNC(=S)NCCCC[C@H](NC(=O)OCc1ccccc1)C(=O)N[C@@H](Cc1c[nH]c2ccccc12)C(=O)N[C@@H](CCCCN)C(N)=O", "target": "SIRT1", "observed": "enzyme activity", "mode": "inhibitor", "tested at": "10 µM", "inhibition [%]": 71}
{"SMILES": "CC(C)CCn1c(SCC(=O)Nc2ccccc2C(F)(F)F)nc2nccnc2c1=O", "target": "SPHK2", "observed": "enzyme activity", "mode": "inhibitor", "tested at": "10 µM", "inhibition [%]": "< 20"}
{"SMILES": "CCCCCCCCCCCCNC(=S)NCCCC[C@H](NC(=O)OCc1ccccc1)C(=O)N[C@@H](Cc1c[nH]c2ccccc12)C(=O)N[C@@H](CCNC(=N)N)C(N)=O", "target": "SIRT1", "observed": "enzyme activity", "mode": "inhibitor", "tested at": "1 µM", "inhibition [%]": 30}
{"SMILES": "O=C1C=C(c2ccc(O)c(O)c2)CO1", "target": "XDH", "observed": "enzyme activity", "mode": "inhibitor", "method": "absorbance", "tested at": "100 µg/mL", "inhibition [%]": 17.2}
{"SMILES": "CCCCCC1CC(O)c2cc(Cl)cc(Br)c2O1 (centres unmarked)", "target": "SIRT1", "observed": "enzyme activity", "mode": "inhibitor", "method": "fluorescence", "tested at": "200 µM", "inhibition [%]": -5.5}
{"SMILES": "CCOCCOCCNC(=S)NCCCC[C@H](NS(C)(=O)=O)C(=O)N[C@H](C)C(=O)N[C@@H](CCCNC(=N)N)C(N)=O", "target": "SIRT1", "observed": "enzyme activity", "mode": "inhibitor", "tested at": "100 µM", "inhibition [%]": 12}
{"SMILES": "O=C1CC(CCc2ccccc2)Oc2c(Br)cc(Cl)cc21 (centres unmarked)", "target": "SIRT1", "observed": "enzyme activity", "mode": "inhibitor", "method": "fluorescence", "tested at": "200 µM", "inhibition [%]": 6.9}
{"SMILES": "N[C@@H](CO)C(=O)O", "target": "SLC7A5", "observed": "transporter uptake", "mode": "inhibitor", "method": "radiometric", "tested at": "200 µM", "inhibition [%]": -1}
{"SMILES": "CCCC=CCOc1ccc(-c2noc([C@@H]3CCCN3C(=N)N)n2)cc1C(F)(F)F", "target": "SPHK2", "observed": "enzyme activity", "mode": "inhibitor", "method": "radiometric", "tested at": "0.3 µM", "inhibition [%]": 28}
{"SMILES": "CSSc1ccccc1C(=O)O", "target": "Procathepsin L (CTSL, Homo sapiens, UniProt P07711)", "observed": "enzyme activity", "mode": "inhibitor", "method": "fluorescence", "tested at": "20 µM", "inhibition [%]": 93}
{"SMILES": "N[C@@H](CCCCNC(=O)c1ccccc1)C(=O)O", "target": "SLC7A5", "observed": "transporter uptake", "mode": "inhibitor", "method": "radiometric", "tested at": "200 µM", "inhibition [%]": 38}
{"SMILES": "[H]/N=C(\\N)N1CCC[C@H]1c1nc(-c2ccc(OCC=Cc3ccc(C(F)(F)F)cc3)c(C(F)(F)F)c2)no1", "target": "SPHK2", "observed": "enzyme activity", "mode": "inhibitor", "method": "radiometric", "tested at": "0.3 µM", "inhibition [%]": 75}
{"SMILES": "O=C(CSc1nc2nccnc2c(=O)n1CCc1ccccc1)Nc1nccs1", "target": "SPHK2", "observed": "enzyme activity", "mode": "inhibitor", "tested at": "10 µM", "inhibition [%]": 0}
{"SMILES": "CNC(=O)c1cc(Oc2ccc(NC(=O)Nc3ccc(Cl)c(C(F)(F)F)c3)cc2)ccn1", "target": "Platelet-derived growth factor receptor alpha (PDGFRA, Homo sapiens, UniProt P16234)", "observed": "enzyme activity", "mode": "inhibitor", "tested at": "10 µM", "inhibition [%]": 95}
{"SMILES": "O=C(NC1CCC1)[C@H](Cc1c[nH]c2ccccc12)NC(=O)[C@H](CCCCNC(=S)NCCc1nnn[nH]1)NS(=O)(=O)c1cccc(F)c1", "target": "SIRT1", "observed": "enzyme activity", "mode": "inhibitor", "tested at": "1 µM", "inhibition [%]": 7}
{"SMILES": "CCCCCCCCCCCCNC(=O)NCCCC[C@H](NS(C)(=O)=O)C(=O)N[C@H](C)C(=O)N[C@@H](CCCNC(=N)N)C(N)=O", "target": "SIRT1", "observed": "enzyme activity", "mode": "inhibitor", "tested at": "10 µM", "inhibition [%]": 38}
{"SMILES": "O=Cc1ccc(O)cc1", "target": "XDH", "observed": "enzyme activity", "mode": "inhibitor", "method": "absorbance", "tested at": "200 µg/mL", "inhibition [%]": 6.5}
{"SMILES": "CCCCCC=CCOc1ccc(-c2noc([C@@H]3CCCN3C(=N)N)n2)cc1C(F)(F)F (mixture of isomers)", "target": "SPHK2", "observed": "enzyme activity", "mode": "inhibitor", "method": "radiometric", "tested at": "0.3 µM", "inhibition [%]": 40}
{"SMILES": "OCCc1ccc(O)cc1", "target": "XDH", "observed": "enzyme activity", "mode": "inhibitor", "method": "absorbance", "tested at": "100 µg/mL", "inhibition [%]": 7.9}
{"SMILES": "N=C(N)N1CCC[C@H]1c1nc(-c2ccc(CCC3CCCC3)c(C(F)(F)F)c2)no1", "target": "SPHK2", "observed": "enzyme activity", "mode": "inhibitor", "method": "radiometric", "tested at": "0.3 µM", "inhibition [%]": 25}
{"SMILES": "CCCC1CC(=O)c2cc(Cl)cc(Br)c2O1 (centres unmarked)", "target": "SIRT1", "observed": "enzyme activity", "mode": "inhibitor", "method": "fluorescence", "tested at": "200 µM", "inhibition [%]": 6.4}
{"SMILES": "CCCCCCCCNC(=S)NCCCC[C@H](NS(C)(=O)=O)C(=O)N[C@H](C)C(=O)N[C@@H](CCCNC(=N)N)C(N)=O", "target": "SIRT1", "observed": "enzyme activity", "mode": "inhibitor", "tested at": "10 µM", "inhibition [%]": 71}
{"SMILES": "CCCCCC1CCc2cc(Cl)cc(Br)c2O1 (centres unmarked)", "target": "SIRT1", "observed": "enzyme activity", "mode": "inhibitor", "method": "fluorescence", "tested at": "200 µM", "inhibition [%]": -5.2}
{"SMILES": "O=C(c1ccc(F)cc1)N(Cc1ccccc1)C1CCCCC1", "target": "Alpha-1B adrenergic receptor (Adra1b, Rattus norvegicus, UniProt P15823)", "observed": "cell-free assay", "tested at": "10 µM", "inhibition [%]": 4}
{"SMILES": "OCCc1ccc(O)c(O)c1", "target": "XDH", "observed": "enzyme activity", "mode": "inhibitor", "method": "absorbance", "tested at": "100 µg/mL", "inhibition [%]": 7.3}
{"SMILES": "[H]/N=C(\\N)N1CCC[C@H]1c1nc(-c2ccc(OCC=Cc3ccc(F)cc3)c(C(F)(F)F)c2)no1", "target": "SPHK2", "observed": "enzyme activity", "mode": "inhibitor", "method": "radiometric", "tested at": "0.3 µM", "inhibition [%]": 57}
{"SMILES": "COc1cc(-c2cc(-c3ccc(N4CCNCC4)cc3)cnc2N)cc(OC)c1OC", "target": "Platelet-derived growth factor receptor alpha (PDGFRA, Homo sapiens, UniProt P16234, D842V)", "observed": "enzyme activity", "mode": "inhibitor", "tested at": "1 µM", "inhibition [%]": 90}
{"SMILES": "O=C(CO)c1ccc(O)c(O)c1", "target": "XDH", "observed": "enzyme activity", "mode": "inhibitor", "method": "absorbance", "tested at": "100 µg/mL", "inhibition [%]": 20}
{"SMILES": "O=C(NC1CCC1)[C@H](Cc1c[nH]c2ccccc12)NC(=O)[C@H](CCCCNC(=S)NCc1cc(O)no1)NS(=O)(=O)c1cccc(F)c1", "target": "SIRT1", "observed": "enzyme activity", "mode": "inhibitor", "tested at": "30 µM", "inhibition [%]": 49}
{"SMILES": "CCCCCC1CC(=O)c2cc(Br)cc(Br)c2O1 (centres unmarked)", "target": "SIRT1", "observed": "enzyme activity", "mode": "inhibitor", "method": "fluorescence", "tested at": "200 µM", "inhibition [%]": 0.6}
{"SMILES": "O=C(O)c1ccc(O)cc1", "target": "XDH", "observed": "enzyme activity", "mode": "inhibitor", "method": "absorbance", "tested at": "100 µg/mL", "inhibition [%]": 14.7}
{"SMILES": "CCCCCCCCCCCCNC(=S)NCCCC[C@H](NC(=O)C1CCCCC1)C(=O)N[C@H](C)C(=O)N[C@@H](CCCNC(=N)N)C(N)=O", "target": "SIRT1", "observed": "enzyme activity", "mode": "inhibitor", "tested at": "1 µM", "inhibition [%]": 44}
{"SMILES": "O=C(NC1CCC1)[C@H](Cc1c[nH]c2ccccc12)NC(=O)[C@H](CCCCNC(=S)NCCn1nn[nH]c1=O)NS(=O)(=O)c1cccc(F)c1", "target": "SIRT1", "observed": "enzyme activity", "mode": "inhibitor", "tested at": "10 µM", "inhibition [%]": 17}
{"SMILES": "O=C(O)Cc1ccccc1OP(=O)(O)O", "target": "Signal transducer and activator of transcription 5B, SH2 (STAT5B, Homo sapiens, UniProt P51692)", "observed": "ligand displacement", "method": "FP", "tested at": "100 µM", "inhibition [%]": 39}
{"SMILES": "CCCCCC1CC(=O)c2cc(Cl)cc(Br)c2O1 (centres unmarked)", "target": "SIRT1", "observed": "enzyme activity", "mode": "inhibitor", "method": "fluorescence", "tested at": "200 µM", "inhibition [%]": 6.2}
{"SMILES": "N[C@@H](Cc1ccc(OC(=O)c2ccccc2)cc1)C(=O)O", "target": "SLC7A5", "observed": "transporter uptake", "mode": "inhibitor", "method": "radiometric", "tested at": "200 µM", "inhibition [%]": 49}
{"SMILES": "CCc1ccc(CCc2ccc(-c3noc([C@@H]4CCCN4C(=N)N)n3)cc2C(F)(F)F)cc1", "target": "SPHK2", "observed": "enzyme activity", "mode": "inhibitor", "method": "radiometric", "tested at": "0.3 µM", "inhibition [%]": 63}
{"SMILES": "O=C(O)c1ccc(O)c(O)c1", "target": "XDH", "observed": "enzyme activity", "mode": "inhibitor", "method": "absorbance", "tested at": "100 µg/mL", "inhibition [%]": 9.5}
{"SMILES": "CCCC(=S)NCCCC[C@H](NS(C)(=O)=O)C(=O)N[C@H](C)C(=O)N[C@@H](CCCNC(=N)N)C(N)=O", "target": "SIRT1", "observed": "enzyme activity", "mode": "inhibitor", "tested at": "10 µM", "inhibition [%]": 14}
{"SMILES": "[H]/N=C(/N)N1CCC[C@H]1c1nc(-c2ccc(OCCC=CCCC)c(C(F)(F)F)c2)no1", "target": "SPHK2", "observed": "enzyme activity", "mode": "inhibitor", "method": "radiometric", "tested at": "0.3 µM", "inhibition [%]": 56}
{"SMILES": "CC(C)C1CC(=O)c2cc(Cl)cc(Br)c2O1 (centres unmarked)", "target": "SIRT1", "observed": "enzyme activity", "mode": "inhibitor", "method": "fluorescence", "tested at": "200 µM", "inhibition [%]": 2.8}
